From PubChem
An excerpt weighted towards active compounds, which were near 2.3% of everything screened.
DSG3 Ab inh = human desmoglein-3 autoantibody binding inhibition; DSG3-coupled beads, scFv-anti-DSG3-GFP binding, flow cytometry; hits give low values; 0.48% of 310,000 active; P32926; AID 588358; binding (percent of control), % at 10 µM;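 active = binding more than 3 SD below its plate's average and above zero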;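 also: hits lower antibody fragment binding to DSG3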
GPR7 antag = blocks human GPR7 receptor signaling. AID 1861. 1.1% of 290,000 active. GPR7-expressing cells, fluorescence antagonist assay. inhibition, % at 4.4 µM; in the data active = inhibition above about 16%, passing the limit was not always enough;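 also: cells stimulated with the agonist NPW; 0% = agonist with vehicle and 100% = vehicle without agonist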
CHT block = inhibits the human high affinity choline transporter. Q9GZV3. CHT-expressing cells, membrane potential dye, choline response; hits give low values. B-score at 10 µM. 0.86% of 310,000 active. AID 488975;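 active = B-score over 3 SD under the library average, and starting fluorescence ratio not unusually high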;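 also: choline stimulus applied at its EC90 after an EC20 pre-addition; B-score computed on integrated fluorescence ratio after choline addition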
Target sequence (Q9GZV3 whole entry, looked up): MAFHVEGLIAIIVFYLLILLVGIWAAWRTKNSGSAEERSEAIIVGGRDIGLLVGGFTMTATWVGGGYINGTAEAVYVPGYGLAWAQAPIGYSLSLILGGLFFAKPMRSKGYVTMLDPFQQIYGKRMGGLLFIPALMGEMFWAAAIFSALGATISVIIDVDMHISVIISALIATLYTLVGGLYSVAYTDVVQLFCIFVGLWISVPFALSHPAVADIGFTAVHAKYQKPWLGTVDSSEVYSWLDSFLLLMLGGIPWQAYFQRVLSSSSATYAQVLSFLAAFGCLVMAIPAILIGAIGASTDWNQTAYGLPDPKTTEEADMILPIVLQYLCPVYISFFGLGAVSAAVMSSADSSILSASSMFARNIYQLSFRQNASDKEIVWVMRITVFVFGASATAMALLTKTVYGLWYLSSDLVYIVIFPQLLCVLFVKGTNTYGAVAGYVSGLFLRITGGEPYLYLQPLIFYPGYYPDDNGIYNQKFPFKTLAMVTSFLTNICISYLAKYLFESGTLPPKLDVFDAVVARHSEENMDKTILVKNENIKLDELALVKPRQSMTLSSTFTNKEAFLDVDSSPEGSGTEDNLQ
T cell modulator = T cell immune modulation candidate | 2C CD8+ T cell-vesicle binding, flow cytometry; hits give low values | response (vesicle binding), % at 7 µM | 0.068% of 330,000 active;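 active = response, share of CD8 T cells binding vesicles, and their 90th percentile fluorescence all below set limits, cut at about 80% in these data, passing the limit was not always enough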;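 also: values below 100% mean blocked vesicle binding to the CD8+ T cells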
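incubation = binding step 1.5 h, 37 °C, antibody labelling 20 min, ice | test system = 2C mouse CD8+ T cells | read-out basis = percent CD8+ FL2 mean versus row control | controls = Peptide-free naked vesicles (low) and QL9 vesicles with 0.7% DMSO vehicle (high) | detection = flow cytometry of vesicle-bound cells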
pCIP destab = compounds decreasing mouse p/CIP protein stability; F442A p/CIP-EGFP cells, EGFP fluorescence, 16 h; decrease of EGFP signal, % at 10 µM; 0.01% of 290,000 active; AID 1984;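 active = EGFP signal decrease of at least 30% at 10 µM or well 3 SD below plate mean, unless failing retest; inactive = the rest, including hits failing retest or dose response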
CHT PAM = allosterically activates the human high affinity choline transporter. Q9GZV3. CHT-expressing cells, membrane potential dye, choline EC20; hits give high values; LV-AA mutant CHT in HEK293 cells. B-score at 10 µM. 0.49% of 310,000 active;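 active = initial fluorescence not abnormally high and integrated response B-score, plate-corrected, over 3 SD above library mean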
CHT inh conf = human CHT inhibition, confirmatory screen. shares compounds with CHT block. CHT-expressing cells, choline membrane potential dye; LV-to-AA substituted CHT, HEK293 cells. CHT activity remaining % of control (hits give low values), % at 10 µM. 70% of 2,400 active. AID 493221;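 active = choline transporter activity left, mean of duplicates at 10 µM, below buffer-only control mean minus 3 SD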;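 also: depolarization triggered by choline at its EC90 following an EC20 pre-addition; 0% = hemicholinium-3 full block and 100% = buffer-only control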
HEK293 CHT ctr = activity in parental HEK293 cells lacking CHT; membrane potential ratio readout (active if shifted either direction beyond buffer ±3SD; no single direction) at 10 µM; AID 493222; shares compounds with CHT block; 4% of 2,400 active; membrane potential dye, choline response; active = decrease or increase beyond buffer ±3SD;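 also: parental cells lack the transporter so any hit is non-specific; ratio is peak minus trough fluorescence over baseline after EC90 choline challenge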
Active calls of the source: *; i = inactive; . = not tested or not shown.

SMILES	DSG3 Ab inh	GPR7 antag	CHT block	T cell modulator	pCIP destab	CHT PAM	CHT inh conf	HEK293 CHT ctr
Oc1cccc(C(O)CNCc2ccc(OCc3ccc(Cl)cc3Cl)cc2)c1 (centres undefined)	96.5	-13.8	-5.63*	178.3	0.3	i	69.0%*	i
CNC(=O)C[C@H]1C(=O)N(Cc2ccccc2)C[C@@H]1C	109.4	.	.	.	.	.	.	.
CC(C)n1nnnc1C(c1ccc(F)cc1)N1CCN(C2CCCC2)CC1 (centres undefined)	.	12.8	.	.	2.1	.	.	.
CCCOc1ccc(C(C)=O)cc1CC(C(=O)OCC)C(=O)OCC	.	8.1	-5.02*	224.3	-9.2	i	i	i
Cc1ccc(-c2nc3c(Cl)cc(Cl)cc3c(=O)n2O)cc1	109.7	-5.8	-5.45*	197.8	-3.3	i	45.8%*	i
O=S(=O)(Nc1nc(-c2ccccc2)cs1)c1cccc(C(F)(F)F)c1	94.4	-15.7	-7.68*	945.4	-9.1	i	51.0%*	i
C=C(C)COc1ccc(-c2[nH]ncc2-c2ccc(Br)cc2)c(O)c1	101.6	-9.5	-5.47*	224.6	16.0	i	i	i
CC(C)(C)SCCNC(=O)CN(c1ccc(F)cc1)S(C)(=O)=O	100.0	2.8	i	339.2	-7.8	i	.	.
Cc1ccc(-c2nnc(OCC3CCCO3)c3ccccc23)cc1 (centres undefined)	95.2	0.1	-5.49*	298.0	-15.2	i	45.4%*	i
CSc1nnc(-c2sccc2OCc2ccccc2)n1C	104.1	-5.2	-7.27*	406.7	3.2	i	54.8%*	-9.55*
CCN(CC(=O)NCc1ccc(F)cc1)C(=O)c1ccc(C(=O)c2ccccc2)cc1	101.5	-1.0	-5.75*	280.2	-7.8	i	i	i
CC12CCC(=O)N1C(C(=O)Nc1ccc(F)c(Cl)c1)CS2 (centres undefined)	99.4	.	i	301.3	.	i	.	.
COc1ccc(-c2sc3ccc(N4CCOCC4)cc3c2C#CCCO)cc1	101.8	.	.	230.5	.	.	.	.
COc1ccc(C(=O)N(C)CCCC2CCCC2)cc1OC1CCN(C(C)C)CC1	101.5	-9.1	-6.96*	375.7	-3.3	i	23.2%*	i
N#CCSc1nc2sccc2c(=O)n1-c1ccccc1	.	-15.5	-5.53*	i	-7.5	i	i	i
COc1ccc(C(=O)c2cc(OC)c(OC)c(OC)c2)cc1OC	96.7	.	.	.	.	.	.	.
OCc1ccccc1OCCOc1ccc(Cl)c2cccnc12	101.2	-7.9	-9.74*	163.4	10.8	i	44.2%*	i
COc1ccc(C(=O)N2CCCCCCC2)cc1OC1CCN(C(C)C)CC1	.	-13.8	i	i	-17.4	i	.	.
CCOc1ccc(C(C)=O)cc1COc1ccc(C)nc1[N+](=O)[O-]	.	5.8	i	369.7	-9.2	i	.	.
NNC(=O)c1ccc(CN2CCCCC2)o1	105.2	4.7	-5.89*	491.5	2.4	i	i	i
O=C(CN1CCN(Cc2ccccc2Cl)C1=O)NC1CCCCCCC1	107.2	0.8	-5.16*	208.6	-13.9	i	i	i
Cc1ccc(CN2CCC[C@]3(N[C@H](c4ccc(C)cc4)[C@@H]4C(=O)N(C)C(=O)[C@@H]43)C2=O)cc1	99.6	.	.	.	.	.	.	.
COc1ccccc1NS(=O)(=O)c1cc([N+](=O)[O-])ccc1N/N=C/c1c(C)[nH]c2ccccc12	118.8	6.5	i	i	-117.6	i	.	.
Brc1ccc(Br)c2cnccc12	88.2	.	.	.	.	.	.	.
CC(SCC(=O)O)c1nc2ccccc2[nH]1 (centres undefined)	90.3	-0.4	-5.71*	357.6	-8.2	i	i	i
SMILES	DSG3 Ab inh	GPR7 antag	CHT block	T cell modulator	pCIP destab	CHT PAM	CHT inh conf	HEK293 CHT ctr
COCC(=O)Nc1ccccc1-c1ccccc1	123.0	-15.6	i	161.3	-1.4	i	.	.
O=C(CSc1nnc(CNC(=O)c2c(F)cccc2F)o1)NCc1ccc2c(c1)OCO2	97.5	.	.	.	.	.	.	.
CCCN(CCC)Cc1c(C(=O)N/N=C/C(C)=C\c2ccco2)nnn1-c1nonc1N	98.5	-13.9	-5.26*	187.1	8.6	i	60.3%*	i
Oc1ccc(Oc2ncc(Cl)cc2Cl)cc1	100.2	-10.1	-5.4*	189.9	1.3	i	59.2%*	i
COc1cccc(CNC(=O)CN2C(=O)COc3ccc(S(=O)(=O)N4CCCCC4)cc32)c1	.	1.9	i	62.9	1.8	i	.	.
Cc1ccc(NC(=O)CN(C)C(=O)COC(=O)CNS(=O)(=O)c2ccc(Br)cc2Cl)cc1	100.2	5.5	-6.27*	283.2	-2.6	i	66.5%*	i
CCN(CC)CCCC(C)NC(=O)c1c(NC(=O)c2ccccc2)sc2c1CCCC2 (centres undefined)	95.7	-6.9	-7.58*	191.8	-5.1	i	39.2%*	i
Cc1cc(=O)[nH]c(SCC(=O)Nc2nc3ccccc3s2)n1	92.1	-3.3	i	640.6	20.7	i	.	.
CN1CCN(C(=S)c2ccc(-c3cc(Cl)ccc3Cl)o2)CC1	.	2.2	-9.67*	372.1	4.6	i	i	i
COc1ccc(N(C(=O)c2ccco2)C(C(=O)NC2CCCC2)c2cccs2)cc1OC (centres undefined)	85.6	-2.9	i	351.0	-7.0	i	.	.
COCC(=O)N1CCC2CC1c1cc(Cl)ccc12 (centres undefined)	107.0	.	.	.	.	.	.	.
O=C(Nc1ccccc1N1CCOCC1)c1cc(=O)[nH]c2ccccc12	.	.	.	652.9	.	.	.	.
COc1ccc(OC)c(N/C(=N/C(=S)Nc2ccccc2)Nc2nc(C)cc(C)n2)c1	96.5	-15.3	i	963.5	-0.2	i	.	.
O=C(CNC(=O)c1n[nH]c2ccccc12)Nc1ccc(F)c(F)c1F	.	.	.	185.2	.	.	.	.
CN(Cc1ccc(Cl)cc1Cl)C(=O)C1CC(=O)N(Cc2ccco2)C1 (centres undefined)	105.4	.	.	.	.	.	.	.
CCN(CC(=O)NCc1cccs1)S(=O)(=O)c1ccc(C(C)C)cc1	107.4	10.3	-5*	288.1	3.8	i	59.6%*	i
O=[N+]([O-])c1cccc(NC(=S)N2CCCC2)c1	116.6	-20.5	i	204.9	-21.9	i	.	.
